Bioassay records deposited in PubChem by Sanford-Burnham Center for Chemical Genomics.
Sampled rows, rich in hits. Any-hit rate of the full collection: about 1.2%.
Diaph act CS = counter-screen for diaphorase-based assays: diaphorase activators and chemical reducers | Diaphorase/resazurin coupled assay, resorufin fluorescence, 16 min; hits give high values; 1 = vehicle wells, 0 = NADH-free wells | activation factor at 20 µM | 190,000 compounds, 0.005% hits | AID 1229;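 active means diaphorase activity raised at least twofold by the compound at 20 µM; inactive means activation factor below 2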
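Assay system: Purified diaphorase enzyme from Clostridium kluyveri | Amount: Enzyme 0.07 U/mL final | Dosing: Compound 20 µM once, DMSO 1% | Timing: 16 min reaction at room temperature | Detection: Fluorescence, excitation 544 nm and emission 590 nm | Evaluation: Higher resorufin formation from activation or reduction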
HKDC1 inhibitor = blocks human hexokinase HKDC1 activity; recombinant HKDC1, G6PDH/diaphorase resazurin coupled fluorescence; inhibition, % at 20 µM; Q2TB90; 340,000 compounds, 0.16% hits; AID 493160;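 active means inhibition above about 35% when tested at 20 µM, limit read from the data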;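 further: plate controls were DMSO wells with enzyme for no effect and DMSO wells lacking enzyme for full effect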
Target sequence (Q2TB90 whole entry, looked up): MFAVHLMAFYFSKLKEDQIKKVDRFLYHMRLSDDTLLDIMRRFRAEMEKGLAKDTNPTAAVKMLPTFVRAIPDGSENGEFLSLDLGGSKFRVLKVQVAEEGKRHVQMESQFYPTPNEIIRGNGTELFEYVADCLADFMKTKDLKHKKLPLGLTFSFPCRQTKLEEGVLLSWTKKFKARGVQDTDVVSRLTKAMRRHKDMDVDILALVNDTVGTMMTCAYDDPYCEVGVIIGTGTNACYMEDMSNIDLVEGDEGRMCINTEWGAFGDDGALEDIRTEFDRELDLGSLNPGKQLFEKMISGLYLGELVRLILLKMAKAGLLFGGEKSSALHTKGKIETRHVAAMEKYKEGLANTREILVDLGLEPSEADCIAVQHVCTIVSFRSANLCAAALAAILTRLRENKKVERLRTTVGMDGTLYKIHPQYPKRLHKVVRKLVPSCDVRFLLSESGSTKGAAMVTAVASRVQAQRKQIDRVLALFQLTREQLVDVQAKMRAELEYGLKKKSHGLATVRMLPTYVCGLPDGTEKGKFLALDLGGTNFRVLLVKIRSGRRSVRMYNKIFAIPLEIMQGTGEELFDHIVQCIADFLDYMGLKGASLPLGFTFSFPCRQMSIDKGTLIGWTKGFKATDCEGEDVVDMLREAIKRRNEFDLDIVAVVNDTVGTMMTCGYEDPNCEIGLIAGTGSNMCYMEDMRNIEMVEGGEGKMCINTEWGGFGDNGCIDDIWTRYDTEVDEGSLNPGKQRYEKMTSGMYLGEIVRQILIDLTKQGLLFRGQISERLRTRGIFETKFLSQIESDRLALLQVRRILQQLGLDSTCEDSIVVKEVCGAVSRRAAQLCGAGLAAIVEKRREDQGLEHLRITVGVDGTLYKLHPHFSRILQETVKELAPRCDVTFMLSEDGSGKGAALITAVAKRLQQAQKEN
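Material: recombinant HKDC1 hexokinase; Amount: HKDC1 at 5 µg/mL; Medium: Tris pH 8.0 buffer with MgCl2, Tween-20, BSA, BME; Schedule: 90 min reaction incubation at room temperature, dark; Technique: coupled resazurin fluorescence, excitation 525 nm, emission 613 nm.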
Diaph inh CS = inhibits diaphorase or chemically oxidizes, flagging diaphorase assay artifacts; diaphorase resazurin-to-resorufin fluorescence, NADH, 16 min; bacterial (C. kluyveri) enzyme, not human; inhibition, % at 20 µM; 190,000 compounds, 0.69% hits; AID 1217;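 active means primary screen inhibition at 20 µM above a set limit, cut at about 50% in these data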;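 further: plate controls were DMSO with full reaction for no effect and wells lacking NADH for full effect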
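material = Clostridium kluyveri diaphorase enzyme | amount = 0.14 U/mL diaphorase, enzyme working solution | schedule = incubation 16 min, room temperature | detection = fluorescence of resorufin formed from resazurin, Ex 544/Em 590 nm | benchmarks = positive control minus NADH, DMSO neutral control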
PfG6PD inh = PfG6PD (Plasmodium falciparum) enzyme inhibition; inhibition, % at 20 µM; AID 504690; PfGluPho enzyme, NADPH resazurin-diaphorase fluorescence; 350,000 compounds, 0.78% hits;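 active means inhibition reaching at least a set limit at 20 µM in the primary screen, cut at about 59% in these data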;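 further: 0% = DMSO wells with substrate and 100% = DMSO wells lacking glucose-6-phosphate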
G6PDH CS = counter-screen for G6PDH assay hits: L. mesenteroides G6PDH inhibition | Purified L. mesenteroides G6PDH, diaphorase/resazurin coupled fluorescence, 45 min | inhibition, % at 5 µM | 200,000 compounds, 0.12% hits | AID 1020; in the data active means inhibition above about 50%
HKDC1 act conf = confirmation of human HKDC1 activators | inhibition, % at 20 µM | recombinant HKDC1, G6PDH/diaphorase resazurin fluorescence; hits give low values | shares compounds with HKDC1 inhibitor | 740 compounds, 14% hits;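 active means inhibition at or below a set negative limit, negative inhibition meaning the enzyme was activated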
* = called active by the depositor; · = not tested or not shown.

SMILES	Diaph act CS	HKDC1 inhibitor	Diaph inh CS	PfG6PD inh	G6PDH CS	others
COc1ccccc1NC(=O)N(C)C[C@@H]1OCc2cnnn2CCCC(=O)N([C@@H](C)CO)C[C@@H]1C	·	·	·	3.0	·
O=C(N/N=C/c1cc(Br)cc(Br)c1O)c1ccncc1	0.5	-34.3	51.7*	-29.7	-9.9
CNC[C@@H]1OCc2ccccc2-c2c(n(C)c3ccccc23)C(=O)N([C@H](C)CO)C[C@@H]1C	·	·	·	7.6	·
O=C(O[C@@H]1Cc2c(O)cc(O)cc2O[C@@H]1c1cc(O)c(O)c(O)c1)c1cc(O)c(O)c(O)c1	0.3	·	74.1*	·	5.4
COc1c(C)cccc1C(=O)NC(=S)Nc1cccc2nsnc12	0.3	13.0	66.2*	20.4	10.1
CCN(CC)C(=O)CSc1nc2ccccc2c(=O)n1-c1cccc(OC)c1	0.9	3.6	9.1	-8.9	-0.2
CC(C)CN1C=C2C(=O)C(C)(OC(=O)CCc3ccccc3)C(=O)C=C2C=C1c1ccc(C#N)cc1 (configuration not stated)	·	21.4	·	58.2	·
Cn1c(SCC(=O)Nc2ccc3nc(SCC(=O)N4CCCC4)sc3c2)nnc1-c1ccc(N)cc1	0.7	33.0	27.4	27.2	6.7	HKDC1 act conf=-29.2
O=C1C=C(Nc2ccccc2C(=O)O)c2ccccc2C1=O	·	45.8*	·	39.3	·	HKDC1 act conf=44.3
C=CC(=O)N1C/C(=C/c2ccccc2)C(=O)/C(=C\c2ccccc2)C1	·	37.5*	·	32.5	·	HKDC1 act conf=1.6
Cc1cccc(/C=C2/Sc3ccc(C(=O)NCCN4CCCC4)cc3NC2=O)c1	·	3.4	·	56.7	·
O=C(COC(=O)c1cccc(S(=O)(=O)N2CCCC2)c1)Nc1ccc(Cl)cc1	·	·	·	8.8	·
O=C(CSc1ccccn1)Nc1ccc2c(c1)C(=O)c1ccccc1C2=O	0.9	14.9	8.9	19.8	10.1
Cc1cc2nc3c(=O)n(C4CCCCC4)c(=O)[nH]c3nc2cc1N	0.4	10.7	59.6*	47.5	30.3
CC1(C)CC[C@]2(C(=O)n3ccnc3)CC[C@]3(C)[C@H](C(=O)C=C4[C@@]5(C)C=C(C#N)C(=O)C(C)(C)[C@@H]5CC[C@]43C)[C@@H]2C1	·	47.9*	·	49.7	·	HKDC1 act conf=33.3
CN1CCC(N(C)C(=O)CCc2nc3ccccc3n2-c2ccccc2)CC1	0.3	-0.7	73.8*	3.9	2.8
C[C@@H]1CN([C@@H](C)CO)S(=O)(=O)c2ccc(C#CC(C)(C)O)cc2O[C@H]1CN(C)C(=O)C1CCCCC1	·	·	·	-1.6	·
Oc1c(C(c2ccccc2Cl)N2CCCC2)ccc2cccnc12 (configuration not stated)	0.4	-30.8	55.1*	-4.3	8.5
COc1ccc(C2=CC3=C(Br)C(=O)C(C)(O)C(=O)C3=CO2)cc1 (configuration not stated)	·	33.9	·	22.0	·	HKDC1 act conf=-4.6
Cc1ccc(C)c(S(=O)(=O)Nc2cc(SCC(=O)O)c(O)c3ccccc23)c1	0.7	63.4*	32.0	103.7*	48.4	HKDC1 act conf=55.2
O=c1c2c3nc4ccccc4nc3n(-c3ccc4c(c3)OCCO4)c2ncn1C1CCCC1	0.7	47.8*	26.1	5.1	5.3
O=C1C=CC2(C=C1)O[C@H](Cc1ccccc1)[C@@H](Cc1ccccc1)O2	·	38.3*	·	37.3	·	HKDC1 act conf=3.1
CCOC(=O)CCCCC1C(CCCC(=O)OCC)C=NN1C (configuration not stated)	·	1.5	·	-10.3	·
CCC1(C)Cc2c(sc3nnn(CC(=O)Nc4ccccc4)c(=O)c23)CO1 (configuration not stated)	0.8	-4.6	17.3	8.4	4.9
Cc1cccc(/C=N/NC(=O)C(C)Nc2cccc3ccccc23)n1 (configuration not stated)	0.7	0.4	27.7	6.3	50.0*
SMILES	Diaph act CS	HKDC1 inhibitor	Diaph inh CS	PfG6PD inh	G6PDH CS	others
O=[N+]([O-])c1ccccc1/C=C/C=N/n1c(-c2ccccc2)n[nH]c1=S	0.3	14.2	68.2*	15.1	0.6
COc1ccc(/C=C/C(=O)NC(=S)NNC(=O)c2cnccn2)cc1	·	-40.3	·	-10.6	·	HKDC1 act conf=-58.3*
Oc1ccccc1N=Cc1c(O)ccc2ccccc12	·	10.5	·	7.1	·
O=C(NCCc1ccccc1)c1cnn2c(C(F)F)cc(C3CC3)nc12	0.4	47.0*	64.3*	48.8	3.6	HKDC1 act conf=59.8
COC(=O)CSCC(=O)Nc1nnc(-c2cccc(C)c2)s1	0.8	-8.2	15.0	-7.0	-7.1
OCC1CCCCN1CC(O)COC(c1ccc(F)cc1)c1ccc(F)cc1 (configuration not stated)	·	-5.8	·	13.7	·
CCC(=O)OC1(C)C(=O)C2=COC(c3ccc(OC)cc3)=CC2=C(Br)C1=O (configuration not stated)	·	45.5*	·	25.5	·	HKDC1 act conf=29.7
Cc1ccc(-n2nnnc2Sc2ccc(S(=O)(=O)NCCN(C)C)cc2[N+](=O)[O-])cc1	0.5	20.9	53.1*	0.1	10.2
COc1cc2c(C#N)c(N3CCc4ccccc4C3)nc(N)c2c(N)n1	0.4	40.8*	61.3*	33.1	-27.7	HKDC1 act conf=-20.8
COc1c(OC)c(O)c2c(=O)c(O)c(-c3ccccc3)oc2c1OC	0.7	-3.4	26.8	-10.4	38.0
O=[N+]([O-])c1ccc(-c2nc(Cl)c3c(n2)CCCC3)o1	·	·	·	-16.3	·
O=C(NCc1ccccc1)c1ccc2c(=O)[nH]c3c(C(=O)NCC4CCCO4)sc(=S)n3c2c1 (configuration not stated)	0.3	34.9	69.5*	17.2	-1.9
CN1C(=O)/C(=C/c2ccccc2F)Sc2ccc(C(=O)N3CCCC3)cc21	·	-1.6	·	-3.1	·
CCNc1ccc(Br)cc(C(=O)/C=C/c2ccc(Cl)cc2Cl)c1=O	0.5	26.1	54.2*	24.9	21.3
CC[C@@H](NCCCn1ccc(NC(=O)OCc2ccccc2)nc1=O)c1ccccc1	·	·	·	11.5	·
O=C(O)c1cc(N2N=C(C(F)(F)F)/C(=C/C=C/c3ccco3)C2=O)ccc1Cl	0.4	46.4*	56.0*	27.1	18.7	HKDC1 act conf=57.5
CCOC(=O)c1cc(-c2ccc(/C=C3/C(=O)N(c4ccc(C(=O)O)cc4)N=C3C)o2)ccc1Cl	·	42.5*	·	12.4	·	HKDC1 act conf=15.3
O=C1NN(c2ccccc2)C(=O)/C1=C/c1ccc(-c2ccc(Cl)c(C(=O)O)c2)o1	0.7	4.8	27.7	33.6	3.8
O=C(Nc1ccc(F)cc1)C(=O)c1c(O)[nH]c2ccc([N+](=O)[O-])cc12	·	41.7*	·	15.8	·	HKDC1 act conf=-4.2
COc1cc(C2c3c([nH]c(=O)[nH]c3=O)Nc3ccc4ccccc4c32)cc(OC)c1OC (configuration not stated)	0.5	37.5*	53.3*	-4.1	7.1	HKDC1 act conf=43.5
COc1ccccc1NS(=O)(=O)c1cc(NC(=O)C(C)(C)C)ccc1N1CCOCC1	·	-1.6	·	2.2	·
CCc1cc(-c2n[nH]c(CCC(=O)O)c2-c2nc3ccccc3n2C)c(O)cc1O	0.8	3.4	16.3	25.4	6.8
Oc1ccc2ccccc2c1C=Nc1ccccc1Br	·	37.6*	·	23.6	·	HKDC1 act conf=9.6
